Data on three molecules can be found in paper PMC11661184 (bioRxiv, 2024).

This test concerns CaM (Calmodulin-agarose). Kind of test: CaM-agarose pulldown of TRPA1 constructs. Particulars: for CaM binding at basal Ca2+ concentration: n=3 independent experiments. The format is binding. Summed up: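 HEK293T cells were transfected with tagged TRPA1 constructs and lysed after 16-24 h in Tris pH 8.0 buffer containing 5 mM DDM and 500 µM EGTA. Free Ca²⁺ was set with CaCl₂, calculated from EGTA constants. 100 µg lysate was incubated with CaM-agarose for 1 h at 4 °C, washed, then eluted with 5 mM EGTA. Detection was by anti-FLAG or anti-MBP immunoblot, with tubulin input control. Enrichment is relative to the maximum within each replicate.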

B1: WT C. elegans TRPA1: WT C. elegans TRPA1, MBP-tagged (protein)
chain: MSKKSLGLDVRLELEGLISNDDTIRSEKDGRQASIFRVAELDARTEADNLRSIIHQSAREGNVNALQEALLKAPLAVNAQDGDFMTPLHYAARYGNYDAVKLLLSKNALPNTKNREGDTPLHIASKYIYGYSDICSIIDEDQADSARKYNTATKKIINALVSENAEIDPVNKYQLTPLHYAAMKSNFSALHALIKLKADVDAEDDNKMTPLLLACVHGSQEIIQELIKANSNVTKRDQRLNTVFHIVALRGEPEYLEMMMDHDPVEAIKALNLFNNEKKTPLRMAVEGNHPETLKKILQMEKKNSCKWMDREKELIHFAAEKGFLEVLKALVEAGGNKNELNEVKAVPLHVAAQMNQLEVVSYLIEEEKDNIDVVDEQGLTPLMMAVTHDSKKCVEYLIAKKANLTITDKDERTPVFIGAKFNALSSVEYILDHLRKKNKETERSALKSPTRNTLRIVSEDVRRTMVNMVDRDQNTPMHIVASNGYLEMMQLLQKHGASITQVNEDEETALHRAAIGGQTGAVRQLLEWDIRLLLMKDEMGNSALHLAARSGHDATTKVLLDNGADKEAKNSYQKTPLQVAVDSGKLETCQRLVAKGAQIESSSDTKTVLHTAAFYGNESIVRYFIAEGVTIDRRDEEGKTAFDIACENDHKDVARAFLETDQWKNLMIPCDVIPLDKHRNPVNMKRRTPFRTLLTKFPELASFVMDNCIEKSKEETDSTQSVAYNFEFLDDTYMMRCVSDDGTGEQLIGCKSAYDEDFKLEKDAQSYASNYDRVYKYHPLKLMADAEKLHLLNHPLSKALLKYKWNRLGRPMYYFALFMYLVFIVSLTQYVRHTKAPYNVWNEESYYDSEYFDENETCPQINTTKPDVVWKIIIQTLAVCQILVECFQLFQRKFAYLVNWENWIDCFIYSTALITVYDFSECSATSGVRQNWQWILAALCIFFGWINLLFMIRKMPRFGIFVVMFVDIVKTFFRFFPVFVLFIIAFSSSFYVILQNRPEFSTIFMSPLKTTVMMIGEFEFTGIFHGDETTHAEKMFGPAHTAVACALFFFFCIIMTILLMNLLVGLAVDDIKGVQEKAELKRLAMQVDLVLQIEASLHFFIQRTKKYATCRYATFPYGKLHKTGFAGWWSNFRRRFGLSVSTDPEIDEMYEREAEFTSEMTQKLQNQAAKLKNIQENIDVMYEKQVRLEAIIAKLATGLNINIELEEKDN
Turning to B1, where the note is “MBP-tagged constructs, absence or presence of Ca2+, four independent experiments”, the “CaM binding of TRPA1 species orthologues” value is given as “failed to bind CaM”.

B2: Quad: hTRPA1 W1103A/V1106A/L1107A/V1110A (protein)
chain: MKRSLRKMWRPGEKKEPQGVVYEDVPDDTEDFKESLKVVFEGSAYGLQNFNKQKKLKRCDDMDTFFLHYAAAEGQIELMEKITRDSSLEVLHEMDDYGNTPLHCAVEKNQIESVKFLLSRGANPNLRNFNMMAPLHIAVQGMNNEVMKVLLEHRTIDVNLEGENGNTAVIIACTTNNSEALQILLKKGAKPCKSNKWGCFPIHQAAFSGSKECMEIILRFGEEHGYSRQLHINFMNNGKATPLHLAVQNGDLEMIKMCLDNGAQIDPVEKGRCTAIHFAATQGATEIVKLMISSYSGSVDIVNTTDGCHETMLHRASLFDHHELADYLISVGADINKIDSEGRSPLILATASASWNIVNLLLSKGAQVDIKDNFGRNFLHLTVQQPYGLKNLRPEFMQMQQIKELVMDEDNDGCTPLHYACRQGGPGSVNNLLGFNVSIHSKSKDKKSPLHFAASYGRINTCQRLLQDISDTRLLNEGDLHGMTPLHLAAKNGHDKVVQLLLKKGALFLSDHNGWTALHHASMGGYTQTMKVILDTNLKCTDRLDEDGNTALHFAAREGHAKAVALLLSHNADIVLNKQQASFLHLALHNKRKEVVLTIIRSKRWDECLKIFSHNSPGNKCPITEMIEYLPECMKVLLDFCMLHSTEDKSCRDYYIEYNFKYLQCPLEFTKKTPTQDVIYEPLTALNAMVQNNRIELLNHPVCKEYLLMKWLAYGFRAHMMNLGSYCLGLIPMTILVVNIKPGMAFNSTGIINETSDHSEILDTTNSYLIKTCMILVFLSSIFGYCKEAGQIFQQKRNYFMDISNVLEWIIYTTGIIFVLPLFVEIPAHLQWQCGAIAVYFYWMNFLLYLQRFENCGIFIVMLEVILKTLLRSTVVFIFLLLAFGLSFYILLNLQDPFSSPLLSIIQTFSMMLGDINYRESFLEPYLRNELAHPVLSFAQLVSFTIFVPIVLMNLLIGLAVGDIAEVQKHASLKRIAMQVELHTSLEKKLPLWFLRKVDQKSTIVYPNKPRSGGMLFHIFCFLFCTGEIRQEIPNADKSLEMEILKQKYRLKDLTFLLEKQHELIKLIIQKMEIISETEDDDSHCSFQDRFKKEQMEQRNSRANTAARAAKAKTHHLEP
For B2, the “CaM binding at basal Ca2+ concentration” value is on record as “similarly ablated CaM binding”.

B3: RK/AA (protein)
chain: MKRSLRKMWRPGEKKEPQGVVYEDVPDDTEDFKESLKVVFEGSAYGLQNFNKQKKLKRCDDMDTFFLHYAAAEGQIELMEKITRDSSLEVLHEMDDYGNTPLHCAVEKNQIESVKFLLSRGANPNLRNFNMMAPLHIAVQGMNNEVMKVLLEHRTIDVNLEGENGNTAVIIACTTNNSEALQILLKKGAKPCKSNKWGCFPIHQAAFSGSKECMEIILRFGEEHGYSRQLHINFMNNGKATPLHLAVQNGDLEMIKMCLDNGAQIDPVEKGRCTAIHFAATQGATEIVKLMISSYSGSVDIVNTTDGCHETMLHRASLFDHHELADYLISVGADINKIDSEGRSPLILATASASWNIVNLLLSKGAQVDIKDNFGRNFLHLTVQQPYGLKNLRPEFMQMQQIKELVMDEDNDGCTPLHYACRQGGPGSVNNLLGFNVSIHSKSKDKKSPLHFAASYGRINTCQRLLQDISDTRLLNEGDLHGMTPLHLAAKNGHDKVVQLLLKKGALFLSDHNGWTALHHASMGGYTQTMKVILDTNLKCTDRLDEDGNTALHFAAREGHAKAVALLLSHNADIVLNKQQASFLHLALHNKRKEVVLTIIRSKRWDECLKIFSHNSPGNKCPITEMIEYLPECMKVLLDFCMLHSTEDKSCRDYYIEYNFKYLQCPLEFTKKTPTQDVIYEPLTALNAMVQNNRIELLNHPVCKEYLLMKWLAYGFRAHMMNLGSYCLGLIPMTILVVNIKPGMAFNSTGIINETSDHSEILDTTNSYLIKTCMILVFLSSIFGYCKEAGQIFQQKRNYFMDISNVLEWIIYTTGIIFVLPLFVEIPAHLQWQCGAIAVYFYWMNFLLYLQRFENCGIFIVMLEVILKTLLRSTVVFIFLLLAFGLSFYILLNLQDPFSSPLLSIIQTFSMMLGDINYRESFLEPYLRNELAHPVLSFAQLVSFTIFVPIVLMNLLIGLAVGDIAEVQKHASLKRIAMQVELHTSLEKKLPLWFLRKVDQKSTIVYPNKPRSGGMLFHIFCFLFCTGEIRQEIPNADKSLEMEILKQKYRLKDLTFLLEKQHELIKLIIQKMEIISETEDDDSHCSFQDRFKKEQMEQRNSAWNTVLRAVAAKTHHLEP
With B3, the “CaM binding at basal Ca2+ concentration” value was “similarly ablated CaM binding”.
